Laboratory results taken from ChEMBL document CHEMBL2434866, “Synthesis, antibacterial and antioxidant activities of new 1-alkyl-4-(1-alkyl-4-oxo-1,4-dihydroquinolin-2-yl)pyridinium bromides” (2013).
Calls of active or inactive are those of the source. No cut-off for these calls is given here.

Legend:
[1] = Antioxidant activity assessed as trolox equivalent of ferric ion reducing activity using fe2+-TPTZ at 1 mg/ml after 20 mins by FRAP assay; format: functional
Outline: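 Sample at 1 mg/mL was mixed with reagent, kept 20 min at room temperature, and read at 595 nm against a water blank. Triplicates were corrected for reagent and sample blanks. TEAC came from a five-point Trolox calibration curve.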

[2] = test system: Radical scavenging activity; experiment: Antioxidant activity assessed as DPPH radical scavenging activity after 50 mins; format: functional
Outline: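 DPPH• in methanol was mixed 1:1 with sample at five final concentrations (6.25–100.00), vortexed, and kept 50 min at room temperature. Absorbance was read at 517 nm and plotted against concentration, with reagent-blank and solvent controls. SC50 was read from the graph as the concentration halving the initial DPPH•.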

Klebsiella pneumoniae [3] = experiment: Antibacterial activity against Klebsiella pneumoniae ATCC 13883 assessed as growth inhibition after 18 to 24 hrs by microdilution assay; format: functional
Outline: (§1)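 Broth microdilution MIC in LB medium at pH 7.2. Compounds came from DMSO stocks and were serially diluted from 1000 to 7.8 (final). Inoculum was mid-log cells diluted to OD600 0.004 (about 5 × 10^5 CFU/mL). Plates were incubated at 37 °C for 18–24 h. MIC was the last dilution without visible turbidity. Controls were DMSO solvent, medium ± antibiotic, and ampicillin.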

Pseudomonas aeruginosa [4] = experiment: Antibacterial activity against Pseudomonas aeruginosa ATCC 27853 assessed as growth inhibition after 18 to 24 hrs by microdilution assay; format: functional; outline: as §1
Enterococcus faecalis [5] = experiment: Antibacterial activity against Enterococcus faecalis ATCC 29212 assessed as growth inhibition after 18 to 24 hrs by microdilution assay; format: functional; outline: as §1
Proteus vulgaris [6] = experiment: Antibacterial activity against Proteus vulgaris ATCC 13315 assessed as growth inhibition after 18 to 24 hrs by microdilution assay; format: functional; outline: as §1
Bacillus spizizenii [7] = experiment: Antibacterial activity against Bacillus subtilis ATCC 6633 assessed as growth inhibition after 18 to 24 hrs by microdilution assay; format: functional; outline: as §1
Staphylococcus aureus [8] = experiment: Antibacterial activity against Staphylococcus aureus ATCC 25923 assessed as growth inhibition after 18 to 24 hrs by microdilution assay; format: functional; outline: as §1
Staphylococcus aureus [9] = experiment: Antibacterial activity against Staphylococcus aureus ATCC 25923 assessed as growth inhibition at 100 ug/mL after 18 to 24 hrs by microdilution assay; format: functional, organism-based
Bacillus spizizenii [10] = experiment: Antibacterial activity against Bacillus subtilis ATCC 6633 assessed as growth inhibition at 100 ug/mL after 18 to 24 hrs by microdilution assay; format: functional
Klebsiella pneumoniae [11] = experiment: Antibacterial activity against Klebsiella pneumoniae ATCC 13883 assessed as growth inhibition at 100 ug/mL after 18 to 24 hrs by microdilution assay; format: functional, organism-based
Pseudomonas aeruginosa [12] = experiment: Antibacterial activity against Pseudomonas aeruginosa ATCC 27853 assessed as growth inhibition at 100 ug/mL after 18 to 24 hrs by microdilution assay; format: functional, organism-based
Proteus vulgaris [13] = experiment: Antibacterial activity against Proteus vulgaris ATCC 13315 assessed as growth inhibition at 100 ug/mL after 18 to 24 hrs by microdilution assay; format: functional, organism-based
Enterococcus faecalis [14] = experiment: Antibacterial activity against Enterococcus faecalis ATCC 29212 assessed as growth inhibition at 100 ug/mL after 18 to 24 hrs by microdilution assay; format: functional, organism-based

Row | Compound | MIC (Klebsiella pneumoniae [3]) [µg/mL] | MIC (Pseudomonas aeruginosa [4]) [µg/mL] | MIC (Enterococcus faecalis [5]) [µg/mL] | MIC (Proteus vulgaris [6]) [µg/mL] | MIC (Bacillus spizizenii [7]) [µg/mL] | MIC (Staphylococcus aureus [8]) [µg/mL] | Activity [1] [equiv] | SC50 [2] [µg/mL] | growth inhibition (GI) (Staphylococcus aureus [9]) | growth inhibition (GI) (Bacillus spizizenii [10]) | growth inhibition (GI) (Klebsiella pneumoniae [11]) | growth inhibition (GI) (Pseudomonas aeruginosa [12]) | growth inhibition (GI) (Proteus vulgaris [13]) | growth inhibition (GI) (Enterococcus faecalis [14])
1 | Nc1ccccc1C(=O)/C=C/c1ccncc1 |  |  |  |  |  |  | 43 | 130 |  |  |  |  |  | 
2 | CC1(C)S[C@@H]2[C@H](NC(=O)[C@H](N)c3ccccc3)C(=O)N2[C@H]1C(=O)O |  |  |  |  |  |  |  |  | Active | Active | Active | Active | Active | Active
3 | CCCCCCCn1c(-c2cc[n+](CCCCCCC)cc2)cc(=O)c2ccccc21.[Br-] | 62.5 | 62.5 | 62.5 | 125 | 62.5 | 31.2 | 59 | 56 |  |  |  |  |  | 
4 | O=c1cc(-c2ccncc2)[nH]c2ccccc12 |  |  |  |  |  |  | 46 | 133 |  |  |  |  |  | 
5 | CCCCCCn1c(-c2cc[n+](CCCCCC)cc2)cc(=O)c2ccccc21.[Br-] | 15.6 | 7.8 | 31.2 | 62.5 | 31.2 | 7.8 | 141 | 56 |  |  |  |  |  | 
6 | CCCCCCCCCCCCCCn1c(-c2cc[n+](CCCCCCCCCCCCCC)cc2)cc(=O)c2ccccc21.[Br-] | 500 | 500 | 250 | 500 | 500 | 500 | 14 | 72 |  |  |  |  |  | 
7 | CCCCCCCCCCCCCn1c(-c2cc[n+](CCCCCCCCCCCCC)cc2)cc(=O)c2ccccc21.[Br-] | 250 | 250 | 250 | 250 | 250 | 250 | 53 | 45 |  |  |  |  |  | 
8 | CCCCCCCCCCn1c(-c2cc[n+](CCCCCCCCCC)cc2)cc(=O)c2ccccc21.[Br-] | 62.5 | 31.2 | 125 | 62.5 | 62.5 | 62.5 | 40 | 78 |  |  |  |  |  | 
9 | CCCCCCCCn1c(-c2cc[n+](CCCCCCCC)cc2)cc(=O)c2ccccc21.[Br-] | 31.2 | 31.2 | 62.5 | 31.2 | 31.2 | 15.6 | 59 | 85 |  |  |  |  |  | 

More lines, in order of falling MIC (Klebsiella pneumoniae [3]), values ahead:

Row | MIC (Klebsiella pneumoniae [3]) [µg/mL] | MIC (Pseudomonas aeruginosa [4]) [µg/mL] | MIC (Enterococcus faecalis [5]) [µg/mL] | MIC (Proteus vulgaris [6]) [µg/mL] | MIC (Bacillus spizizenii [7]) [µg/mL] | MIC (Staphylococcus aureus [8]) [µg/mL] | Compound | Activity [1] [equiv] | SC50 [2] [µg/mL] | growth inhibition (GI) (Staphylococcus aureus [9]) | growth inhibition (GI) (Bacillus spizizenii [10]) | growth inhibition (GI) (Klebsiella pneumoniae [11]) | growth inhibition (GI) (Pseudomonas aeruginosa [12]) | growth inhibition (GI) (Proteus vulgaris [13]) | growth inhibition (GI) (Enterococcus faecalis [14])
10 | 250 | 500 | 250 | 500 | 500 | 500 | CCCCCCCCCCCCCCCn1c(-c2cc[n+](CCCCCCCCCCCCCCC)cc2)cc(=O)c2ccccc21.[Br-] | 66 | 133 |  |  |  |  |  | 
11 | 125 | 62.5 | 125 | 31.2 | 125 | 62.5 | CCCCCCCCCCCn1c(-c2cc[n+](CCCCCCCCCCC)cc2)cc(=O)c2ccccc21.[Br-] | 44 | 72 |  |  |  |  |  | 
12 | 125 | 125 | 125 | 125 | 250 | 125 | CCCCCCCCCCCCn1c(-c2cc[n+](CCCCCCCCCCCC)cc2)cc(=O)c2ccccc21.[Br-] | 39 | 82 |  |  |  |  |  | 
13 | 31.2 | 15.6 | 62.5 | 62.5 | 62.5 | 15.6 | CCCCCn1c(-c2cc[n+](CCCCC)cc2)cc(=O)c2ccccc21.[Br-] | 94 | 112 |  |  |  |  |  | 
14 | 31.2 | 62.5 | 62.5 | 31.2 | 62.5 | 31.2 | CCCCCCCCCn1c(-c2cc[n+](CCCCCCCCC)cc2)cc(=O)c2ccccc21.[Br-] | 59 | 55 |  |  |  |  |  | 
